Bioassay records from PubChem BioAssay.
The sample as a whole holds a higher share of hits than the screen did.
VLA-4 inh: inhibition in a human VLA-4 binding assay; 330,000 compounds, 0.2% hits; VLA-4 expressing cells, ligand binding flow cytometry; AID 2557; inhibition, % (about 7 µM as worked out from the volumes in the protocol); in the data active means inhibition above about 50%
XBP1 UPR activ: adaptive UPR (XBP1) activation. activation, % at 20 µM. CHO-XBP1 luciferase reporter, IRE1-XBP1 UPR activation, luminescence; percent of tunicamycin response, DMSO as zero. 330,000 compounds, 0.33% hits;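 active means versus positive control, 20 µM dose yields 30% or more activation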
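Test system: CHO-XBP1 luciferase reporter cells | Buffer or medium: Serum-containing F12 medium, 10% FBS | Schedule: 6 h compound exposure at 37 °C, 5% CO2 | Detection: Steady-Glo luciferase glow luminescence, 10 min after reagent addition | Read-out basis: Activation, % of tunicamycin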
UPR CHOP act: apoptotic UPR (CHOP) activation; CHO-CHOP luciferase reporter, luminescence; percent of tunicamycin response over DMSO baseline; activation, % at 10 µM; 330,000 compounds, 0.34% hits; AID 449763;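 active means at 10 µM dose, activation of 40% or more, normalized to positive control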
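Material: CHO-CHOP cells, stable luciferase reporter of PERK-eIF2a-CHOP signalling; quantity: 500 reporter cells seeded per well; buffer or medium: F12 medium containing 10% fetal bovine serum; compound: one dose, 10 µM in 0.5% DMSO; incubation: 6 h compound treatment, 37 °C; measured by: Steady-Glo luciferase luminescence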
Beta2AR agonist: agonists of human beta-2 adrenergic receptor inducing internalization. P07550. Am2.2-beta2AR cells, FAP receptor internalization, flow cytometry. response, % (test concentration not listed). 340,000 compounds, 0.43% hits. AID 504454;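 active means response above a set limit, near 3 SD of response in nonfluorescent compounds, cut at about 42% in these data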
Target sequence (P07550 whole entry, looked up): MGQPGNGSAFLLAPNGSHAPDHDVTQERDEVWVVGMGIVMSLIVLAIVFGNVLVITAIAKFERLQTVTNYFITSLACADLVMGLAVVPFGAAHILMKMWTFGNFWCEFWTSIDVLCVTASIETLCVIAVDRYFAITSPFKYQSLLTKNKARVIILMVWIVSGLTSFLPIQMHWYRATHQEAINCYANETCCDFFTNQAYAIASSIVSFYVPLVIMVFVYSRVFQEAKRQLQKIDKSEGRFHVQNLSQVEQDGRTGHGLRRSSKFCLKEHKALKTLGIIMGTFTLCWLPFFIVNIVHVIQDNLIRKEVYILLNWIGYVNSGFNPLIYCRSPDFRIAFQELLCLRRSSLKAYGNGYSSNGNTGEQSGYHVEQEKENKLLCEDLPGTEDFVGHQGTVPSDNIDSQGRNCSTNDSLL
CHOP inhibitor: blocks CHOP induction under ER stress; CHO-K1 CHOP-promoter luciferase, tunicamycin-induced, 15-18 h; inhibition, % at 10 µM; 220,000 compounds, 3.8% hits; AID 2732;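 active means compounds that reduced the stress-induced luciferase reporter signal by more than about 70% of percent inhibition, limit read from the data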
Hits are given with their value; – = inactive; · = no result shown.

SMILES | VLA-4 inh | XBP1 UPR activ | UPR CHOP act | Beta2AR agonist | CHOP inhibitor
CCc1ccc(-c2nc(CS(=O)CC(=O)NCCCN3CCOCC3)c(C)o2)cc1 (stereo unspecified) | – | – | – | – | ·
C=CCSc1nc(N)c(C(=O)Nc2ccccc2)cc1C#N | – | – | – | – | 70.5
COc1cccc(OC)c1-c1nn2c(-c3cc(-c4ccccc4)n[nH]3)nnc2s1 | – | – | – | 100.4 | ·
CCCCSc1ccc2nc(-c3ccc(C#N)cc3)cn2c1 | – | – | – | – | –
CC(OC(=O)CCc1nc2ccccc2c(=O)[nH]1)C(=O)NC1CCCC1 (stereo unspecified) | – | – | – | – | –
O=C(Nc1ccccc1NC(=O)c1c(F)c(F)c(F)c(F)c1F)c1c(F)c(F)c(F)c(F)c1F | – | – | – | – | 77
Cc1ccc(OCC(=O)Nc2ccncc2)cc1 | – | – | – | – | ·
Cc1ccc(N2CCN(S(=O)(=O)c3ccc(F)c(C)c3)CC2)c(C)c1 | – | – | – | – | –
O=C(Nc1cccc2cccnc12)c1ccc(Br)o1 | – | – | – | – | 77.4
Cc1oc(-c2ccc3c(c2)OCCO3)cc1C(=O)NCC(=O)O | – | – | – | – | –
CCn1nc(NS(=O)(=O)c2ccc(NC(C)=O)cc2)c2cc3cc(C)ccc3nc21 | – | – | – | – | ·
O=C(c1ccccc1)N1CCN(CC2CC=CCC2)CC1 (stereo unspecified) | – | – | – | – | 78.6
Cc1ccccc1OCC(O)Cn1c2ccccc2c2ccccc21 (stereo unspecified) | – | – | – | – | 90
CN(CC(O)COc1ccccc1F)C1CCCCC1 (stereo unspecified) | – | – | – | – | –
Nc1nc(Cl)nc2c1ncn2[C@@H]1O[C@H](COP(=O)(O)OP(=O)(O)OP(=O)(O)O)[C@H](O)C1O (stereo partly specified) | · | · | · | · | –
CCOc1cccc(-c2cc(-c3n[nH]c(=S)n3CC)c3ccccc3n2)c1 | – | – | – | – | 87
CC(=O)c1cccc(NC(=O)CCC(=O)c2ccc(F)cc2)c1 | · | – | – | – | ·
COc1ccc(Cl)cc1NC(=O)Nc1cccc([N+](=O)[O-])c1C | – | – | – | – | 84
COc1ccc(Cl)cc1NC(=O)NC1CCCCC1 | – | – | – | – | –
CSCCC(NS(=O)(=O)c1ccc(C)cc1C)C(=O)Nc1cccnc1 (stereo unspecified) | – | – | – | – | ·
Cc1cccc(NC(=O)Cn2cnc3c(oc4nc5c(cc43)COC(C)(C)C5)c2=O)c1 | – | – | – | – | –
Clc1ccc(Cc2noc(-c3cccs3)n2)cc1 | – | – | – | – | 86.9
O=C(Nc1ccc(N2CCCCC2)c(S(=O)(=O)Nc2ccccc2Cl)c1)c1cccnc1 | – | – | – | – | ·
CC(=O)Nc1ccc(OCC(O)Cn2c3ccccc3c3ccccc32)c(C)c1 (stereo unspecified) | – | – | – | – | –
C=CCc1cccc(C=Nc2cc(Br)ccc2O)c1O | – | – | – | – | 98
SMILES | VLA-4 inh | XBP1 UPR activ | UPR CHOP act | Beta2AR agonist | CHOP inhibitor
O=C1c2[nH]nc(-c3ccccc3O)c2C(c2ccc(F)cc2)N1Cc1ccco1 (stereo unspecified) | – | – | – | – | 82
Cc1ccc(C(=O)Nc2cc(C(C)C)c(O)c(C(C)C)c2)cc1 | – | – | – | – | 74
CCCCn1nc(C(=O)Nc2cc(C(F)(F)F)ccc2N2CCOCC2)ccc1=O | – | – | – | – | ·
CC(=O)Nc1cc2nn(-c3ccccc3)nc2cc1C | – | – | – | – | ·
CCOc1ccc(OCCSc2nc3ccccc3o2)cc1 | – | – | – | – | 77
O=C(Nc1cccc(Cl)c1)NC1CCN(C2CCCCC2)C1 (stereo unspecified) | – | – | – | – | ·
COc1ccccc1-c1c(C)nn2c(N3CCN(Cc4ccccc4)CC3)cc(C)nc12 | – | – | – | – | 92.5
CCOc1cc(-c2nc(-c3ccc(C)nc3OC)no2)cc(OCC)c1OCC | · | · | · | – | 77.2
O=C(CSc1nnc(SCc2ccc(Cl)cc2)s1)N/N=C/c1c[nH]c2ccccc12 | – | · | · | – | 91.6
CCc1ccc(/C=C2\SC(=S)N(CCC(=O)NC3=NCCS3)C2=O)cc1 | – | – | – | · | 88
Cc1ccc(S(=O)(=O)N2CCCC2)cc1C(=O)N1CCN(Cc2ccccc2)CC1 | – | – | – | – | ·
CCCC(=O)Nc1ccc(-c2nc3cc(C)c(C)cc3o2)cc1 | – | – | – | – | 95
COc1ccc(C(=O)c2sc3nc(-c4ccccc4)ccc3c2N)cc1 | – | – | – | – | 78.1
O=[N+]([O-])c1ccc(/C=N/n2cnc3ccccc32)s1 | – | – | – | – | 83
Cc1ccccc1OCC(O)CN(Cc1ccccc1O)C1CCCCC1 (stereo unspecified) | – | – | – | – | 88
CCCC(CCC)C(=O)Oc1cc(C)[nH]c(=O)c1[N+](=O)[O-] | – | – | – | – | –
Fc1ccc(-n2nnc(-c3cccnc3)n2)cc1 | · | – | – | – | –
OC(COC(c1ccc(Cl)cc1)c1ccc(Cl)cc1)CN1CCc2ccccc2C1 (stereo unspecified) | – | – | – | – | 90
CCOC(=O)c1cc(C)n(CCc2ccccc2)c1C | – | – | – | – | –
Cc1ccc(NC(=O)Nc2ccc(F)cc2)nc1 | – | – | – | – | 77
O=C1[C@H]2[C@@H](c3ccc(F)cc3)N3C(=O)N(c4cccc(F)c4)C(=O)[C@@]3(Cc3ccc(Cl)cc3)[C@H]2C(=O)N1C1CCCCC1 | – | – | – | – | ·
COc1ccc(OC)c(NC(=O)Nc2ccc(Cl)cc2)c1 | – | – | – | – | –
CCc1ccc(C(C)NC(=O)/C(C#N)=C\c2cn[nH]c2-c2ccccc2)cc1 (stereo unspecified) | – | – | – | – | 78.4
COc1cc(NC(=O)C2CCCCN2)ccc1OCC(C)C (stereo unspecified) | – | – | – | · | –
Cc1ccc2nc(SCC(=O)Nc3cc(C(C)(C)C)nn3-c3ccccc3)[nH]c2c1 | – | – | – | – | 72.3
SMILES | VLA-4 inh | XBP1 UPR activ | UPR CHOP act | Beta2AR agonist | CHOP inhibitor
Cc1ccc(S(=O)(=O)N/N=c2\oc3ccccc3cc2C(=O)Nc2cccc(C)c2)cc1 | – | – | – | · | –
COc1ccc(C)cc1S(=O)(=O)Nc1ccc2c(c1)N(C(C)=O)CCC2 | – | – | – | – | ·
COC(=O)[C@@]12CCCCN1[C@H](c1ccc(-c3ccc(F)cc3)c(OC)c1)[C@@H]1C(=O)N(C)C(=O)[C@@H]12 | – | – | – | – | ·
Cc1ccc2nc(/N=C(\N)NC(=O)N3c4ccccc4Sc4ccccc43)nc(C)c2c1 | – | – | – | – | –
COc1ccccc1C=NN=Cc1ccccc1O | · | · | · | – | ·
O=c1ccc(/C=C/c2ccccc2)nn1Cc1ccc(F)cc1 | – | – | – | – | 80.1
